High-throughput results from PubChem.
S1P4 antagonist: S1P4 receptor antagonists, primary screen, cell-based; S1P4-expressing cells, antagonist mode, reporter read-out; inhibition, % at 4.98 µM; actives 0.26% (n = 220,000); AID 1510, 2009; in the data active = inhibition above about 29%
NPY-Y2 antag: NPY-Y2 receptor antagonists, primary screen, cell-based; Neuropeptide Y receptor type 2 (Homo sapiens), P49146; NPY-Y2 expressing cells, antagonist mode; inhibition, % at 2.7 µM; actives 0.99% (n = 140,000)
S1P4 agonist: S1P4 receptor agonists, primary screen, cell-based; S1P4-expressing cell line, agonist reporter assay; activation, % at 4.98 µM; actives 0.35% (n = 220,000); AID 1509, 2009; in the data active = activation above about 11%
NPY1 pot ag: NPY-Y1 receptor potentiators or agonists, primary screen, cell-based; Neuropeptide Y receptor type 1 (Homo sapiens), P25929; NPY-Y1 expressing cells, potentiator/agonist activation; activation, % at 3.6 µM; actives 0.37% (n = 220,000); AID 1304, 2008; in the data active = activation above about 33%, passing the limit was not always enough;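 also: cells stimulated with NPY at EC10 then isoproterenol at EC100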
Target sequence (P25929 whole entry, looked up): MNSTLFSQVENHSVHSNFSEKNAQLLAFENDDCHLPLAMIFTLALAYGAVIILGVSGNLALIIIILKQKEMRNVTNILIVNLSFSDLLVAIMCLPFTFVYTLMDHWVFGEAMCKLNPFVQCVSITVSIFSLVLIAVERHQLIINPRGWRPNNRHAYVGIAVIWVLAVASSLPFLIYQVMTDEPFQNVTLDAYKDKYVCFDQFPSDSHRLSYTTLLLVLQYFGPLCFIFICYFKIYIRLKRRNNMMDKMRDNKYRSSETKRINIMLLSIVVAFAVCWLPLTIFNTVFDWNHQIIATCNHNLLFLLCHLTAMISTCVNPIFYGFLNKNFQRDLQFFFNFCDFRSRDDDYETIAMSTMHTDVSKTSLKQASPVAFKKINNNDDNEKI
NPY Y1 blocker: NPY-Y1 receptor antagonists, primary screen, cell-based | Neuropeptide Y receptor type 1 (Homo sapiens), P25929 | inhibition, % at 3.6 µM | actives 1% (n = 200,000) | HEK293-CNG Y1 cells, membrane potential fluorescence; NPY at EC95, then isoproterenol;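 active = inhibition above the campaign mean inhibition of all tested compounds plus 3 SD, cut at about 20% in these data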
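Material: HEK293 cells co-expressing NPY Y1 receptor and cyclic-nucleotide gated channel. Timing: compound incubation 1 h at room temperature, readout 45 min post-stimulation. Signal: fluorescence, membrane potential probe.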
NPY2 pot ag: NPY-Y2 potentiators or agonists, primary screen, cell-based. Neuropeptide Y receptor type 2 (Homo sapiens), P49146. cells expressing NPY-Y2, potentiator/agonist read-out. activation, % at 3.6 µM. actives 0.45% (n = 220,000); in the data active = activation above about 27%;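 also: cells stimulated with NPY near EC25 plus isoproterenol at EC100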
NPY-Y1 ant conf: NPY-Y1 receptor antagonists, retest of hits, confirmation, HEK293-CNG cells, membrane potential fluorescence, triplicate; shares compounds with NPY Y1 blocker; cAMP; NPY challenge against isoproterenol-raised cAMP; inhibition, % at 3.6 µM; actives 21% (n = 1,200); in the data active = inhibition above about 20%
NPY-Y2 antag ct: NPY-Y2 receptor antagonists, selectivity check, confirmation, counter-screen for NPY-Y1 antagonist project, HEK293-CNG cells, membrane potential fluorescence, triplicate. shares compounds with NPY Y1 blocker. antagonism; cells given NPY, then isoproterenol. inhibition, % at 3.6 µM. actives 28% (n = 1,200)
Numbers stand for hits; 0 = inactive; - = not tested or not shown. An excerpt weighted towards active compounds, which were near 2.4% of everything screened. Rule as the data show it, unless noted: active = inhibition above about 17%; inactive = the rest.

SMILES	S1P4 antagonist	NPY-Y2 antag	S1P4 agonist	NPY1 pot ag	NPY Y1 blocker	NPY2 pot ag	NPY-Y1 ant conf	NPY-Y2 antag ct
CCN(CC)C(=O)CSc1nc2c(sc(=S)n2Cc2ccco2)c(=O)n1-c1ccccc1	0	0	0	0	27	0	0	0
CCc1ccc(CNCc2ccc(OCC(O)CN(C)Cc3ccccc3)cc2)nc1 (configuration not stated)	0	-	0	0	26	0	0	27
Nc1nc(CN2CCN(c3ccccc3)CC2)nc(N2CCCc3ccccc32)n1	0	0	0	0	22	0	0	0
COc1ccc2nc(SC(C(=O)c3ccccc3)c3ccccc3)nc(C)c2c1 (configuration not stated)	0	0	0	0	40	0	27	35
COc1ccccc1NC(=O)Cc1noc(CSc2cc(C)c3ccccc3n2)n1	0	0	0	0	20	0	0	0
CCOc1ccc(NC(=O)CN2C(=O)CSC2=O)cc1	0	-	0	0	0	0	-	-
CCc1ncc(C(=O)c2ccc(OC)cc2)n1C	0	0	0	0	29	0	0	0
C/C(=N\Nc1nc2ccccc2[nH]1)c1cc2ccccc2o1	0	0	0	0	33	0	0	17
N#Cc1nc(COc2ccccc2)oc1N1CCC(Cc2ccccc2)CC1	0	0	0	0	32	0	21	21
O=C(Nc1nnc(C2=COCCO2)o1)c1ccc(Cc2ccccc2)cc1	0	-	0	0	22	0	0	0
O=C(c1ccc([N+](=O)[O-])cc1)N1CCN(Cc2ccccc2[N+](=O)[O-])CC1	0	-	0	0	0	0	-	-
CN1CCN(c2ccccc2NC(=O)COc2ccccc2)CC1	0	0	0	0	21	0	0	0
O=c1c2ccccc2nc(-c2ccccc2)n1CCN1CCOCC1	0	0	0	0	0	0	-	-
Nc1ccc(Br)c2c1C(=O)c1ccccc1C2=O	0	0	0	0	0	0	-	-
C/C(=N\Nc1nc(C)c(C)s1)c1ccc([N+](=O)[O-])cc1	0	-	0	0	38	0	42	54
CN(C)/C=C/C(=O)c1cnc(-c2ccc(Cl)cc2)s1	0	-	0	0	0	0	-	-
OC(CNCc1ccccc1F)(c1ccc(F)cc1)c1ccc(F)cc1	0	-	0	0	0	0	-	-
CC(C)OP(=O)(c1ccc(N(C)C)cc1)C(O)c1ccccc1F (configuration not stated)	0	0	0	0	0	0	-	-
Nc1nc(Nc2ccccc2)sc1C(=O)c1ccccc1	0	-	0	0	-	0	-	-
Cc1nc(SC(C(=O)c2ccccc2)c2ccccc2)nc2ccccc12 (configuration not stated)	0	0	0	0	0	0	-	-
Cc1cc(C)c2c(CN3CCN(C/C=C/c4ccccc4)CC3)cc(=O)oc2c1	0	0	0	0	25	0	0	18
CN(C)c1ccc(/C=C(/C(=O)c2ccc(Cl)cc2Cl)n2cncn2)cc1	0	0	0	0	0	0	-	-
CC(/C=C/c1ccc2c(c1)OCO2)=N\NC(=O)c1ccccc1	0	-	0	0	24	0	0	0
Cn1c(-c2c(N)n(CCc3ccccc3)c3nc4ccccc4nc23)nc2ccccc21	0	0	0	0	0	0	-	-
COc1ccc(-n2nnnc2-c2cccc(OC)c2)cc1	0	0	0	0	24	0	0	29
SMILES	S1P4 antagonist	NPY-Y2 antag	S1P4 agonist	NPY1 pot ag	NPY Y1 blocker	NPY2 pot ag	NPY-Y1 ant conf	NPY-Y2 antag ct
CCCCCC(O)(CCCCC)C(=O)NNc1ccccc1	0	0	0	0	25	0	0	0
CCOC(=O)COc1ccc2nsnc2c1	0	0	0	0	0	0	-	-
CCOC(=O)c1c(NC(C)=O)sc2c(OCC(O)CNC(C)(C)C)c(Br)ccc12 (configuration not stated)	0	-	0	0	122	0	98	115
CCC(=O)N1CCN(c2ccccc2NC(=O)COc2cccc(C)c2)CC1	0	0	0	0	20	0	0	0
Cc1ccc(NC(=S)N/N=C/c2ccc(Cl)c([N+](=O)[O-])c2)cc1	0	0	0	0	0	0	-	-
CC(CNCC1CCCO1)COc1cccc2ccccc12 (configuration not stated)	0	0	0	0	0	0	-	-
CC(C)(C)C(=O)Nc1cc2nn(-c3ccccc3)nc2cc1Cl	0	0	0	0	20	0	0	0
COc1ccccc1Nc1nc(N)nc(CN2CCC(Cc3ccccc3)CC2)n1	0	0	0	0	25	0	0	22
Cc1cc(C)n(CCO)c(=O)n1	0	0	0	0	0	0	-	-
Fc1ccccc1C1c2[nH]c3ccccc3c2CCN1Cc1cccn1-c1ncccn1 (configuration not stated)	0	-	0	0	29	0	0	0
COc1ccc(Cc2c(Cl)ncnc2Cl)cc1	0	0	0	0	0	0	-	-
Cc1onc(-c2ccccc2)c1C(=O)N/N=C/c1c[nH]c2ccccc12	0	-	0	0	0	0	-	-
CC(=O)N1CCN(c2ccccc2NC(=O)COc2cc(C)ccc2C(C)C)CC1	0	0	0	0	22	0	0	0
COC(=O)c1sc(-c2ccc(Cl)cc2)cc1NC(=O)c1ccccc1C(=O)O	0	-	0	0	-	0	-	-
CC(C)N1C(=O)C(Cc2nc3ccccc3c(=O)n2-c2ccccc2)c2ccccc21 (configuration not stated)	0	0	0	0	22	0	0	18
CCN(CCCNC(=O)c1cn(CC)c2ccc(S(=O)(=O)N(C)C)cc2c1=O)c1cccc(C)c1	0	0	0	0	35	0	57	72
CCOC(=O)C1=C(Cc2ccc(F)cc2)C(=O)c2ccccc2C1=O	0	0	0	0	0	0	-	-
CCN(CC)c1ccc(N=Nc2nn(C)c(C)c2[N+](=O)[O-])cc1	0	0	0	0	0	0	-	-
Cc1cc(C)n(Cc2ccc(NC(=O)c3ccc(COc4ccccc4Br)cc3)cc2)n1	0	0	0	0	0	0	-	-
CCN1C(=O)/C(=C\N2CCN(C(=O)c3ccco3)CC2)SC1=S	0	-	0	0	-	0	-	-
